Experimental data taken from ChEMBL document CHEMBL3758165, “In vitro interactions between anidulafungin and nonsteroidal anti-inflammatory drugs on biofilms of Candida spp” (2016).

Tests used:
Assay type in all cases: functional
[1] = system: Meyerozyma guilliermondii; test: Antibiofilm activity against Candida guilliermondii ATCC 6260 by two dimensional checkerboard dilution method in presence of diclofenac
Method in brief: (§1)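 Preformed 48 h disk biofilms (RPMI 1640, MOPS pH 7, 37 °C), PBS-washed, exposed 24 h at 37 °C on rocker to two-dimensional checkerboard of anidulafungin plus NSAID in RPMI; NSAID final 0.1 µM to 100 mM. XTT reduction at 490 nm; SMIC = combination giving 50% metabolic reduction versus drug-free control; FIC index calculated; triplicate on different days.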

[2] = system: Candida albicans; test: Antibiofilm activity against Candida albicans ATCC 10231 assessed as fractional inhibitory concentration by two dimensional checkerboard dilution method in presence of diclofenac; method in brief: as §1
[3] = system: Candida albicans; test: Antibiofilm activity against Candida albicans ATCC 90028 assessed as fractional inhibitory concentration by two dimensional checkerboard dilution method in presence of ibuprofen; method in brief: as §1
[4] = system: Candida albicans; test: Antibiofilm activity against Candida albicans 17a18 after 48 hrs by XTT reduction assay relative to control; parameters: scale not given: the % may be the effect or the level left
Method in brief: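 Biofilms grown on autoclaved PVC disks: 1·10^6 cfu ml-1 cells, adhesion 1.5 h at 37 °C shaking 100 rpm, PBS wash, then 48 h at 37 °C in RPMI 1640 (MOPS, pH 7). Metabolic activity read by XTT–menadione reduction, 2 h at 37 °C, supernatant formazan at 490 nm, relative to drug-free control; triplicate on different days.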

[5] = system: Candida albicans; test: Antibiofilm activity against Candida albicans 17a18 by two dimensional checkerboard dilution method in presence of ibuprofen; method in brief: as §1
[6] = system: Candida albicans; test: Antibiofilm activity against Candida albicans ATCC 90028 assessed as fractional inhibitory concentration by two dimensional checkerboard dilution method in presence of diclofenac; method in brief: as §1
[7] = system: Candida albicans; test: Antibiofilm activity against Candida albicans ATCC 10231 by two dimensional checkerboard dilution method in presence of aspirin; method in brief: as §1
[8] = system: Candida albicans; test: Antibiofilm activity against Candida albicans ATCC 10231 assessed as fractional inhibitory concentration by two dimensional checkerboard dilution method in presence of aspirin; method in brief: as §1
[9] = system: Candida albicans; test: Antibiofilm activity against Candida albicans ATCC 10231 assessed as fractional inhibitory concentration by two dimensional checkerboard dilution method in presence of ibuprofen; method in brief: as §1
[10] = system: Meyerozyma guilliermondii; test: Antibiofilm activity against Candida guilliermondii a410 by two dimensional checkerboard dilution method in presence of diclofenac
Method in brief: (§2)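 Biofilms were grown on PVC disks from 2 ml of a 1·10^6 cfu/ml cell suspension. Adhesion ran 1.5 h at 37 °C with shaking at 100 rpm. Disks were PBS-washed, then matured 48 h at 37 °C in RPMI 1640 (MOPS, pH 7). Biofilms were washed again and given 24 h at 37 °C of anidulafungin/NSAID checkerboard combinations (NSAID final 0.1 µM–100 mM). Read-out was XTT-menadione (2 h, 37 °C, 490 nm). SMIC was defined as 50% reduction versus drug-free control, from which FICI was calculated. Triplicates were run on different days.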

[11] = system: Meyerozyma guilliermondii; test: Antibiofilm activity against Candida guilliermondii ATCC 6260 assessed as fractional inhibitory concentration by two dimensional checkerboard dilution method in presence of ibuprofen; method in brief: as §1
[12] = system: Nakaseomyces glabratus; test: Antibiofilm activity against Candida glabrata 18a10 assessed as fractional inhibitory concentration by two dimensional checkerboard dilution method in presence of aspirin; method in brief: as §1
[13] = system: Meyerozyma guilliermondii; test: Antibiofilm activity against Candida guilliermondii a410 assessed as fractional inhibitory concentration by two dimensional checkerboard dilution method in presence of diclofenac; method in brief: as §2
[14] = system: Meyerozyma guilliermondii; test: Antibiofilm activity against Candida guilliermondii a83 assessed as fractional inhibitory concentration by two dimensional checkerboard dilution method in presence of ibuprofen; method in brief: as §2
[15] = system: Meyerozyma guilliermondii; test: Antibiofilm activity against Candida guilliermondii a410 at 1 mM after 24 hrs by XTT reduction assay relative to control; parameters: scale not given: the % may be the effect or the level left
Method in brief: (§3)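 Biofilms grown on sterilized PVC disks: 1·10^6 cfu/ml Candida cells adhered for 1.5 h at 37 °C with shaking, washed with PBS, then matured 48 h at 37 °C in RPMI 1640 (MOPS, pH 7). Preformed biofilms were washed and exposed to drug, alone or in two-dimensional checkerboard combination, in RPMI 1640 for 24 h at 37 °C on a rocker.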

[16] = system: Candida albicans; test: Antibiofilm activity against Candida albicans ATCC 24433 at 1 mM after 24 hrs by XTT reduction assay relative to control; parameters: scale not given: the % may be the effect or the level left; method in brief: as §3
[17] = system: Meyerozyma guilliermondii; test: Antibiofilm activity against Candida guilliermondii ATCC 6260 at 0.1 uM to 100 mM after 48 hrs by XTT reduction assay relative to control; parameters: scale not given: the % may be the effect or the level left; method in brief: as §3

In the case of `CCCCCOc1ccc(-c2ccc(-c3ccc(C(=O)N[C@@H]4C[C@@H](O)[C@@H](O)NC(=O)[C@@H]5[C@@H](O)[C@@H](C)CN5C(=O)[C@H]([C@@H](C)O)NC(=O)[C@H]([C@H](O)[C@@H](O)c5ccc(O)cc5)NC(=O)[C@@H]5C[C@@H](O)CN5C(=O)[C@H]([C@H](C)O)NC4=O)cc3)cc2)cc1`, the MIC [1] is reported as 0.1 µg/mL, the Ratio [2] is reported as 0.05 and the Ratio [3] is reported as 0.2. For the same molecule, the Activity [4] was 29.31%, the MIC [5] was 0.4 µg/mL and the Ratio [6] was 0.05. The MIC [7] was 0.1 µg/mL, the Ratio [8] was 0.05 and the Ratio [9] was 0.2. The MIC [10] was 0.1 µg/mL, the Ratio [11] was 0.2 and the Ratio [12] was 0.05. For the same molecule, the Ratio [13] was 0.05 and the Ratio [14] was 0.05.
Work on `CC(=O)Oc1ccccc1C(=O)O` [ASPIRIN] yielded an Activity [15] of 43.25% and an Activity [16] of 48.75%.
`O=C([O-])Cc1ccccc1Nc1c(Cl)cccc1Cl.[Na+]` [DICLOFENAC SODIUM] showed an Activity [17] of 60.98%.
